ABCB1 inh: human ABCB1 inhibition, ABCG2 as counter-screen; 0.067% of 190,000 active; AID 1326; P08183; CCRF-Adr cells, JC-1 efflux, flow cytometry; inhibition, % at 6.6 µM; in the data active means inhibition above about 40%;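 further: 0% = vehicle and 100% = reference inhibitor; higher value means more JC-1 retained so stronger ABCB1 efflux block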
Target sequence (P08183 whole entry, looked up): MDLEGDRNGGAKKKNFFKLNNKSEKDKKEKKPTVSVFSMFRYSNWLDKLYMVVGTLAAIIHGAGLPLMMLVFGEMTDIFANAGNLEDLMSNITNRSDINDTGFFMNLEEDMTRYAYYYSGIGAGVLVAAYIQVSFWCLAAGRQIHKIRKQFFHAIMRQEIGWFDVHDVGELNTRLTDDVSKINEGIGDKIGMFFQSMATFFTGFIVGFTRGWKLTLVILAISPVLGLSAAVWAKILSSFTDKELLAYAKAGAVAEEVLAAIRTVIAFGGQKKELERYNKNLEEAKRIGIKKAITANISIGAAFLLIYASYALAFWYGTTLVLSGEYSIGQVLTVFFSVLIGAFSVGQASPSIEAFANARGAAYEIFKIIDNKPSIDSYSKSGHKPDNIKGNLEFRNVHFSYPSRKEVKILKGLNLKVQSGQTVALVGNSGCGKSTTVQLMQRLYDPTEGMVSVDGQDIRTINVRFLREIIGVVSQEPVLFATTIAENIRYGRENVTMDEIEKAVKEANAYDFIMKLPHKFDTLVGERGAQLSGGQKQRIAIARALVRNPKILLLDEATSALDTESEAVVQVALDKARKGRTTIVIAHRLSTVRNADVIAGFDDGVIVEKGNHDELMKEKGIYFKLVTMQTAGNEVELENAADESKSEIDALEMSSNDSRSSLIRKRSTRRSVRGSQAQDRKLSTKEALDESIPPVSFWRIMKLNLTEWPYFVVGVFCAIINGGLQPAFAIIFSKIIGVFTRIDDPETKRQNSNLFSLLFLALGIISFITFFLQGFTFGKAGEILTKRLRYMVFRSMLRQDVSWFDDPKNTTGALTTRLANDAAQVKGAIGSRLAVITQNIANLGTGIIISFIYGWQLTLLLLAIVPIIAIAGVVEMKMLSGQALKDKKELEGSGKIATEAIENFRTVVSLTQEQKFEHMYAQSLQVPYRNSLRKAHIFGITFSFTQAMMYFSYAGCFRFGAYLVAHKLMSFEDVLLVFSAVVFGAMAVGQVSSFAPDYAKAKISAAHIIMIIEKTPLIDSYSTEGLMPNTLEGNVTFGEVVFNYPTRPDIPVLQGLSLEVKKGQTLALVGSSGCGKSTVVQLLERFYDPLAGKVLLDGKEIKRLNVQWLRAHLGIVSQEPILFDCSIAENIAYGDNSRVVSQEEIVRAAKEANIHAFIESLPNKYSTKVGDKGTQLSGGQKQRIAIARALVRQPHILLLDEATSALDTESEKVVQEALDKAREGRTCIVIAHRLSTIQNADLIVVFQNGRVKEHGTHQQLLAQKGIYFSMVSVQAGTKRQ
FLuc stim CS: firefly luciferase counter-screen for stimulation assays; P08659; ATPlite luciferase biochemical, luminescence, 10 min; 0 = ATP-free wells, 1 = DMSO control; activation factor at 10 µM; 200,000 tested, under 10 active; AID 1027;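 active means luciferase activation factor, scaled between plate controls, of at least 2 with compound at 10 µM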
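Material: Luciferase/luciferin reagent mix; Doses: test compounds dosed from 2 mM stocks in 100% DMSO; Schedule: 10 min incubation after luciferase reagent addition, room temperature; Measured by: luminescence from luciferase reaction; Read-out: luminescence gain marking luciferase activators.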
ABCG2 block: blocks JC-1 efflux by human ABCG2 transporter. Q9UNQ0. IgMXP3 cells, flow cytometry. inhibition, % at 6.6 µM. 0.1% of 190,000 active;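 active means inhibition above 80%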;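 further: 0% = DMSO and 100% = nicardipine control wells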
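Incubation: cells with compound and JC-1, 10 min at 25 °C, rotating, no wash / Test system: IgMXP3 (ABCG2) plus far-red-tagged CCRF-Adr (ABCB1) cells / Compound dosing: one concentration, 6.6 µM final / Also added: JC-1 fluorescent substrate / Evaluation: efflux inhibition in percent versus controls / Detection: flow cytometry, 530 nm JC-1 signal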
Redox H2O2 prof: compounds producing H2O2 with reducing agent – biochemical, NIH compound library profiling, artefact control for MLSCN library redox annotation, primary screen; DTT-dependent redox cycling H2O2, phenol red/HRP absorbance; 100% = 100 µM peroxide control, 0% = buffer; activation, % at 10 µM; 0.03% of 200,000 active;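 active means activation of at least 50% relative to the plate's high and low controls in the primary single-dose screen; inactive means activation below 50%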;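 further: compound incubated with DTT at 0.8 mM final as the reducing agent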
FLuc inhib CS: counter-screen for luciferase assay inhibitors: firefly luciferase inhibition | inhibition, % at 10 µM | ATPLite firefly luciferase biochemical luminescence, 10 min | 1.5% of 200,000 active | AID 1006 | P08659;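 active means inhibition above about 50% when tested at 10 µM, limit read from the data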
Measles CPE: protection of cells from measles virus. 1.5% of 140,000 active. protection (pct of control), % at 4 µM. Measles virus-infected cells, CPE protection, absorbance; in the data active means protection mostly above about 24%, no sharp cut-off; inactive means mostly below about 26%
Starred values were filed as active, the others as inactive; x = no result shown. An excerpt weighted towards active compounds, which were near 2.7% of everything screened.

SMILES	ABCB1 inh	FLuc stim CS	ABCG2 block	Redox H2O2 prof	FLuc inhib CS	Measles CPE
CCOc1ccc(C(=O)N2CCCC2)cc1OC	0	1	1	0	2	33*
Cc1ccc(NC(=O)COc2ccc(Br)cc2C)cc1	0	0.9	2	0	12	26*
CN1CCN(NC(=O)c2cc(-c3cccc(Cl)c3)nc3ccccc23)CC1	0	1.1	5	0	-8	x
O=C(CSc1nnc(-c2ccncc2)n1CC1CCCO1)Nc1nccs1 (configuration not stated)	0	1	0	0	-1	6
CN1CCN(Cc2ccc(-c3ccc(Cl)cc3)o2)CC1	0	1	1	1	-3	14
Cc1ccc(SCc2nc3ccccc3[nH]2)cc1	1	0.5	15	-4	54*	6
CC1CN(CC(O)COC(c2ccccc2)c2ccccc2)CC(C)O1 (configuration not stated)	1	1	3	0	-4	31*
COc1cccc2c(=O)n(CC(=O)Nc3ccc(F)cc3F)ccc12	0	1.1	2	-1	-9	4
COc1ccc(-c2cc3nc[nH]c(=O)c3s2)cc1	0	0.3	0	0	72*	24
O=C(COC(=O)c1ccccc1)c1ccc(Br)cc1	0	0.4	3	-7	56*	10
COc1ccc(/C(=C/c2ccc(OC(F)F)c(OC)c2)C(=O)O)cc1OC	0	1	1	0	-3	60*
O=C(Nc1nnc(SCC(=O)N2CCCc3ccccc32)s1)c1cccc2ccccc12	0	1	-5	0	4	2
Cc1cccc(/C(N)=N/OC(=O)c2ccc(F)cc2)c1	0	0	10	0	97*	8
COc1ccc(C2CC(c3cccs3)=NN2c2nc(-c3ccccc3)cs2)cc1OC (configuration not stated)	0	1.1	1	15	-10	22
O=C(N/N=C/C1CC=CCC1)c1ccc(Cl)cc1O (configuration not stated)	-1	0.4	-3	0	55*	10
COc1ccc(S(=O)(=O)N(C)CC(=O)Nc2cccc(C(C)=O)c2)cc1Cl	2	1.1	33	0	-5	6
Cc1cc(Oc2ccc(Cl)cc2)nc(-c2ccccc2O)n1	0	1	13	2	3	31*
COc1ccc(-c2cc3c(nn2)-c2ccccc2C3=O)cc1	1	0.1	5	-1	94*	x
CCN(CC)C(=O)COc1ccc(/C(C)=N/NC(=O)c2ccccc2Br)cc1	1	1	3	-2	1	x
C=COCCNC(=S)N1CCOCCOCCN(C(=S)NCCOC=C)CCOCC1	0	1.1	1	0	-6	x
Cc1nc(-c2ccccc2)cc(N2CCCC2)n1	1	1.1	9	3	-6	33*
Nc1cc(=O)[nH]c(SC/C=C/c2ccccc2)n1	0	0.9	1	2	7	4
O=C(COC(=O)c1n[nH]c2ccccc12)NC(=O)NCc1ccco1	-7	1.1	-4	0	-6	25*
O=C1CC(c2ccccc2)n2nc(N3C(=O)CCC3=O)nc2N1 (configuration not stated)	0	1.1	1	-1	-11	52*
N/C(=N\OC(=O)c1cccc(Br)c1)c1ccc(Br)cc1	0	1	14	-3	-1	8
SMILES	ABCB1 inh	FLuc stim CS	ABCG2 block	Redox H2O2 prof	FLuc inhib CS	Measles CPE
COCCSc1ccccc1C(=O)N1CCN(Cc2ccccc2)CC1	0	1.1	1	-1	-6	x
Cc1cc2nc(-c3ccc(SCC(=O)N4CCN(C(=O)c5ccco5)CC4)nc3)[nH]c2cc1C	0	0.2	0	3	81*	2
O=C(Nc1ccc2nc(-c3cccs3)[nH]c2c1)c1ccco1	-1	0.4	8	0	62*	11
CCOc1ccc(Cn2ccnc2)cc1[N+](=O)[O-]	0	1.1	2	0	-5	14
Cc1nnn(C23CC4CC(CC(C(=O)NN)(C4)C2)C3)n1	1	1.1	4	0	-10	33*
COC(=O)CCCC(=O)N1CCCC(C(=O)c2ccc(OC)cc2C)C1 (configuration not stated)	1	1.1	3	0	-6	x
CN(C)S(=O)(=O)c1ccc(-c2cn3ccccc3n2)cc1	-1	0.3	4	0	74*	10
COc1cccc2cc(-c3cn4ccc(C)cc4n3)c(=O)oc12	x	x	x	0	x	x
O=C(CCC1CCCN(C(=O)CC2=CCCCC2)C1)N1CCN(c2ccccn2)CC1 (configuration not stated)	1	1	1	-1	-1	x
O=C(NC(Cc1c[nH]c2ccccc12)C(=O)Nc1ccc(F)c([N+](=O)[O-])c1)c1cccs1 (configuration not stated)	0	1.1	1	1	-7	35
COc1ccc(CNc2nc3c(c(C(F)(F)F)n2)CCCCC3)cc1	0	1	1	0	-2	13
COc1ccc(-c2cc(C(=O)NCCc3ccccc3)no2)cc1OC	1	1	3	5	2	4
Cc1ccc(C(=O)Nc2nc3c(s2)CCCC3)o1	1	0.2	2	0	82*	5
Cc1cc([N+](=O)[O-])c2c(c1C)C1C=CCC1C(c1ccccn1)N2 (configuration not stated)	1	1.1	2	0	-7	x
COc1cccc(CNC(=O)CCNS(=O)(=O)c2cccs2)c1	0	1	0	0	-2	6
CCN(CC)S(=O)(=O)c1cc(C(=O)OCC(=O)Nc2cccc(C)c2C)ccc1F	1	1	3	0	-2	4
Cc1cc(SCC(=O)c2ccc3c(c2)OCO3)nc2ccccc12	0	1.1	6	0	-5	31*
O=C1C(C=NCc2ccncc2)=C(O)c2ccccc21	0	1	0	0	-2	19
CCOC(=O)CSc1ccc(-c2nc3cc(C)c(C)cc3[nH]2)cn1	-2	0.4	30	3	64*	15
CCOC(=O)C(C)c1nc2ccccc2[nH]c1=O (configuration not stated)	0	1	0	0	0	25*
Cc1cc(C)c2c(N)c(C(=O)Nc3ncc(C)s3)sc2n1	0	0	0	0	98*	14
Cc1cc(C(=O)N/N=C/c2ccc3c(c2)OCO3)c(C)o1	0	0.4	0	0	64*	x
CCOC(CNC(=O)Cc1c(C)nc2c(-c3ccccc3)c(C)nn2c1C)OCC	1	1	5	0	-2	x
CC1(C)CC(C(CCN(Cc2ccccc2)C(=O)c2ccco2)c2ccc(F)cc2)CCO1 (configuration not stated)	4	1	-2	0	-4	27

Bioassay records as filed in PubChem BioAssay.
